Source: ChEMBL document CHEMBL4219104, “Bicyclo((aryl)methyl)benzamides as inhibitors of GlyT1” (Bioorg Med Chem Lett, 2018)
Converted amounts (≈) assume the structure as drawn.

Assays:
[1] = Octanol-water partition coefficient, log D of the compound at pH 7.4; type: physicochemical
In short: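 logD determined empirically as ratio of compound partitioned between octanol and water at pH 7.4.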

[2] = Equilibrium solubility of the compound in phosphate buffer at pH 7.4 by UV-HPLC analysis; type: physicochemical
In short: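 Equilibrium solubility determined at pH 7.4.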

[3] = Volume of distribution at steady state in Sprague-Dawley rat at 3 umol/kg, iv; type: ADME, organism-based; settings: in vivo, read-out: Vdss
[4] = Ratio of drug level in brain to plasma in Sprague-Dawley rat at 3 umol/kg, iv; type: ADME; settings: read-out: BPR
[5] = Cmax in Sprague-Dawley rat at 9 umol/kg, po; type: ADME, organism-based; design: dose 9 umol/kg, route oral; settings: in vivo
[6] = Tmax in Sprague-Dawley rat at 9 umol/kg, po; type: ADME, organism-based; settings: in vivo
[7] = Oral bioavailability in Sprague-Dawley rat at 9 umol/kg; type: ADME, organism-based; settings: in vivo
[8] = Ratio of drug level in brain to plasma in sc dosed CD-1 mouse; type: ADME, organism-based; settings: read-out: BPR
In short: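 CD-1 mice dosed subcutaneously; brain and plasma levels compared as brain-to-plasma ratio.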

Row | SMILES | logD [1] | solubility thermodynamic [2] | other results
1 | Cc1cccc(C)c1C(=O)NC(c1ccccc1)C12CCC(CC1)N2 (stereo not given) | 1.4 | – | –
2 | CN1CC2CCC1(C(NC(=O)c1cccc(C(F)(F)F)c1Cl)c1ccncc1)CC2 (racemic) | 2.4 | – | –
3 | Cc1cccc(C)c1C(=O)NC(c1ccncc1)C12CCC(CC1)CN2C (stereo not given) | 1.4 | – | –
4 | CN1CC2CCC1([C@@H](NC(=O)c1cccc(C(F)(F)F)c1Cl)c1ccccc1)CC2 | 2.7 | > 500 µM | –
5 | CN1CC2CCC1(C(NC(=O)c1cccc(C(F)(F)F)c1Cl)c1ccccc1)CC2 (racemic) | 2.7 | – | –
6 | CN1CC2CCC1(C(NC(=O)c1cccc(C(F)(F)F)c1Cl)c1ccco1)CC2 (racemic) | 2 | – | –
7 | COc1ccc(C(NC(=O)c2cccc(C(F)(F)F)c2Cl)C23CCC(CC2)CN3C)cc1 (racemic) | 2.7 | – | –
8 | COc1cccc(OC)c1C(=O)N[C@H](c1ccccc1)C12CCC(CC1)CN2C | 0.7 | 495 µM (≈ 195 µg/mL) | –
9 | CN1CC2CCC1([C@H](NC(=O)c1c(Cl)cccc1Cl)c1ccccc1)CC2 | 1.9 | > 500 µM | –
10 | Cc1cccc(C)c1C(=O)NC(c1ccccc1)C12CCC(CC1)N2C1CC1 (stereo not given) | 1.1 | – | –
11 | CN1CC2CCC1([C@H](NC(=O)c1c(Cl)cncc1Cl)c1ccccc1)CC2 | 1.4 | 481 µM (≈ 194 µg/mL) | –
12 | COc1cncc(Cl)c1C(=O)N[C@H](c1ccccc1)C12CCC(CC1)CN2C | 1 | > 500 µM | –
13 | CN1CC2CCC1([C@H](NC(=O)c1c(Cl)ccnc1Cl)c1ccccc1)CC2 | 1.1 | > 500 µM | –
14 | CN1CC2CCC1(C(NC(=O)c1cccc(C(F)(F)F)c1Cl)c1ccccn1)CC2 (racemic) | 1.6 | – | –
15 | Cc1cccc(C)c1C(=O)NC(c1ccncc1)C12CCC(CC1)N2 (stereo not given) | 0.9 | – | –
16 | CN1CC2CCC1(C(NC(=O)c1cccc(C(F)(F)F)c1Cl)c1cccnc1)CC2 (racemic) | 2.3 | – | –
17 | Cc1cccc(C)c1C(=O)NC(c1ccccc1)C12CC(CN1)C2 (stereo not given) | 0.8 | – | –
18 | CN1CC2CCC1([C@H](NC(=O)c1ccnc(Cl)c1Cl)c1ccccc1)CC2 | 2.2 | 498 µM (≈ 201 µg/mL) | –
19 | Cc1cccc(C)c1C(=O)NC(c1ccccc1)C12CCC(CC1)N2C (stereo not given) | 1.9 | – | –
20 | CN1CC2CCC1([C@H](NC(=O)c1cccc(Cl)c1Cl)c1ccccc1)CC2 | 2.2 | 493 µM (≈ 199 µg/mL) | –

Row | SMILES | logD [1] | solubility thermodynamic [2] | other results
21 | Cc1cccc(C)c1C(=O)NC(c1ccc(S(=O)(=O)CC2CC2)cc1)C12CCC(CC1)CN2C (stereo not given) | 2 | – | –
22 | CCN1CC2CC1(C(NC(=O)c1c(C)cccc1C)c1ccccc1)C2 (stereo not given) | 1.1 | – | –
23 | Cc1cccc(C)c1C(=O)NC(c1ccccc1)C12CC(CN1C)C2 (stereo not given) | 1.1 | – | –
24 | CCN1C2CCC1(C(NC(=O)c1c(C)cccc1C)c1ccccc1)CC2 (stereo not given) | 2.1 | – | –
25 | Cc1cccc(C)c1C(=O)N[C@H](c1ccccc1)C12CCC(CC1)CN2C | 1.9 | 414 µM (≈ 150 µg/mL) | Vd [3]: 1.8 L/kg; Kp [4]: 0.2; Cmax [5]: 2450 nM; Tmax [6]: 1 h; bioavailability [7]: 105%; Kp [8]: 0.4
26 | CN1CC2CCC1(C(NC(=O)c1cccc(C(F)(F)F)c1Cl)c1cccc(Br)c1)CC2 (racemic) | 3.3 | – | –
27 | CN1CCCC[C@H]1[C@@H](NC(=O)c1cccc(C(F)(F)F)c1Cl)c1ccccc1 | 2.9 | 124 µM (≈ 50.9 µg/mL) | –
28 | Cc1ccc(C(NC(=O)c2c(C)cccc2C)C23CCC(CC2)CN3C)o1 (stereo not given) | 1.5 | – | –
29 | CN1CC2CCC1([C@H](NC(=O)c1ccnc(C(F)(F)F)c1F)c1ccccc1)CC2 | 2.4 | > 500 µM | –
30 | CN1CC2CCC1([C@H](NC(=O)c1c(N)cccc1Cl)c1ccccc1)CC2 | 1.3 | 462 µM (≈ 177 µg/mL) | –
31 | Cc1cccc(C)c1C(=O)NC(c1ccccc1)C12CCC(CC1)CN2 (stereo not given) | 1.3 | – | –
32 | Cc1ccccc1C(NC(=O)c1cccc(C(F)(F)F)c1Cl)C12CCC(CC1)CN2C (racemic) | 3 | – | –
33 | Cc1cccc(C)c1C(=O)NC(c1ccccc1)C12CCC(CC1)N2C(C)C (stereo not given) | 1.9 | – | –
34 | Cc1cccc(C)c1C(=O)NC(c1cccc(-c2cnn(C)c2)c1)C12CCC(CC1)CN2C (stereo not given) | 2.1 | – | –
35 | Cc1cccc(C(NC(=O)c2cccc(C(F)(F)F)c2Cl)C23CCC(CC2)CN3C)c1 (racemic) | 3 | – | –
36 | Cc1ccnc(C)c1C(=O)N[C@H](c1ccccc1)C12CCC(CC1)CN2C | 0.8 | 373 µM (≈ 136 µg/mL) | –
37 | CN1CC2CCC1([C@H](NC(=O)c1cccc(C(F)(F)F)c1Cl)c1ccccc1)CC2 | 2.7 | > 482 µM | –
38 | CSc1ncccc1C(=O)N[C@H](c1ccccc1)C12CCC(CC1)CN2C | 1.3 | > 500 µM | –
39 | CN1CC2CCC1([C@H](NC(=O)c1ccncc1Br)c1ccccc1)CC2 | – | > 500 µM | –
